Results as given in ChEMBL document CHEMBL4513216, “Probing the Open Global Health Chemical Diversity Library for Multistage-Active Starting Points for Next-Generation Antimalarials” (ACS Infect Dis, 2020).

Assay: Toxicity liver stage against HepG2, at 10uM
Type: cell-based
Parameters: test concentration 10 uM, cell line HepG2-A16-CD81EGFP
Conditions: human, HepG2-A16-CD81EGFP cells; read-out: INHIBITION
In short: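 Uninfected HepG2-A16-CD81EGFP cells, 3 × 10^3 per well, 1536-well, plated on prespotted compound at 10 μM final, parasite-free screening media added to match infected plates; puromycin 10 μM positive, DMSO 0.5% negative; run in parallel with 48 h PbLuc assay at 37 °C, 5% CO2; viability by CellTiter-Glo luminescence, normalized to controls.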

| Compound | cytotoxicity at 10 µM [%] |
| --- | --- |
| Cc1ccnc(NC(=O)CCNC(=O)c2ccccc2Cl)c1 | -2.66 |
| CN(C)Cc1cc(CC2(NCc3ccc(C#N)cc3)COC2)no1 | -5.96 |
| CN1CCN(c2ccc(NS(=O)(=O)c3ccc(Br)s3)cc2C(=O)O)CC1 | -4.5 |
| COc1coc(C(=O)Nc2nc(-c3ccccn3)cs2)cc1=O | 7.31 |
| Cc1nn(C)cc1C1SCC(=O)Nc2c1c(O)nn2C(C)C (stereo not drawn) | 1.04 |
| Cc1cccc(CS(=O)(=O)NCc2nn(C)c3c2COCC3)c1 | -3.02 |
| COC(CNC(=O)c1cn(C)nn1)c1ccccc1C (stereo not drawn) | -14.5 |
| CN(Cc1cccnc1)[C@@H]1CN(Cc2ccccn2)[C@@H]2CCCO[C@H]12 | -0.0545 |
| COc1ccc(C(C)NC(=O)c2nn(C)c(C)c2Br)cc1 (stereo not drawn) | 9.18 |
| Clc1ccc2[nH]c3c(c2c1)CCCC3c1nn[nH]n1 (stereo not drawn) | -4.13 |
| Cc1nn(C)cc1CN1CCc2nc3sccc3c(=O)n2CC1 | -1.87 |
| CC(C)(C)C(=O)NCCc1cc(N2CCOCC2)nc(NC2CC2)n1 | 6.68 |
| CC(C)(C)Nc1c(C2CCN(C(=O)C(C)(C)C)CC2)nc2ccccn12 | 6.53 |
| CC1(C)O[C@@](C)([C@H]2CC3(CCN(c4cnccn4)CC3)CO2)CC[C@@H]1O | 5.53 |
| CN(c1cccnn1)[C@@H]1CC[C@@H]2CN(Cc3cccc(C(=O)O)c3)C[C@@H]21 | 6.17 |
| Cn1nccc1C(=O)N1CCC(c2ncc(Cl)cc2S(C)(=O)=O)CC1 | 7.91 |
| Cc1cnc(CC2COCCN(C(=O)CN3CCCCC3)C2)cn1 (stereo not drawn) | -3.22 |
| Cc1cc(-c2cnc(C(C)C)nc2CN(C)C(=O)c2ccccn2)on1 | 2.47 |
| COCCC(=O)N1CCCC(c2noc3nc(C)cc(C(F)(F)F)c23)C1 (stereo not drawn) | -19.9 |
| CCc1c(C)nc(C2CCCN2C(=O)c2cc(C)no2)nc1O (stereo not drawn) | -5.75 |
| Cc1ccc(S(=O)(=O)N2CCN(CCCO)CC2)s1 | -9.12 |
| Cc1noc(CN(Cc2ccco2)Cc2cccc3c2OCO3)n1 | -2.51 |

| Compound | cytotoxicity at 10 µM [%] |
| --- | --- |
| CS(=O)(=O)NC1CCN(Cc2coc(-c3ccccc3)n2)CC1 | -43.3 |
| CC(NCc1nnc2n1CCCC2)c1nc(C(C)(C)C)no1 (stereo not drawn) | -39.2 |
| CSC1(CNC(=O)NCc2sccc2C)CCOCC1 | -49.6 |
| CCOc1ccc(Cl)c(C(=O)NC(Cc2ccccc2)C(N)=O)n1 (stereo not drawn) | 15.4 |
| CCOc1ncccc1CNS(=O)(=O)c1ccc2c(c1)CCC2 | 13.3 |
| COC(=O)c1ccc(N2CCN(C(=O)C3CCC3)C(C)C2)cc1 (stereo not drawn) | -4.18 |
| COc1cc(C(=O)O)ccc1OCC(=O)NC(C)c1ccc(F)cc1 (stereo not drawn) | -1.4 |
| Cc1cc(CN(Cc2ccccc2)CC(O)c2cccs2)on1 (stereo not drawn) | 5.29 |
| Cc1ccoc1C(=O)NCC(c1ccccc1Cl)N1CCOCC1 (stereo not drawn) | 8.21 |
| CC(Oc1ccccc1C(F)(F)F)C(=O)NCCCC(N)=O (stereo not drawn) | -1.73 |
| Cc1cc(C)n(CCC(=O)N2CCCC(n3nc(C)nc3C)C2)n1 (stereo not drawn) | -5.61 |
| CCOc1cc(CNC(=O)NCc2nc(C)c(C)s2)ccn1 | -2.49 |
| O=S1(=O)CCC(n2cc(CNCC3(c4ccccc4)CC3)cn2)C1 (stereo not drawn) | 16.5 |
| CCNC(=O)NC(=O)C(C)N1CCCc2cc(OC)ccc2C1 (stereo not drawn) | 9.86 |
| COc1cc(F)c(S(=O)(=O)NCc2ccnc(N(C)C)n2)cc1OC | -147 |
| CC(NC(=O)Nc1nncs1)C(=O)NC1CCCC1 (stereo not drawn) | -5.36 |
| Cc1nc(CNC(=O)NC2CCN(c3ncccc3Cl)C2)oc1C (stereo not drawn) | 2.93 |
| O=C(O)CC1CN(S(=O)(=O)c2cccc(F)c2)c2ccccc21 (stereo not drawn) | -4.17 |
| CNC(=O)C(C)S(=O)(=O)Cc1csc(-c2cccs2)n1 (stereo not drawn) | -11.9 |
| CNC(=O)C1CCCN(C(=O)NCCC2Cc3ccccc3C2)C1 (stereo not drawn) | 15.4 |
| O=S(=O)(Cc1ccc(F)cc1)NCCc1nnc2n1CCC2 | 17.2 |
| CCOC(=O)CCNC(=O)c1cc(Cl)cc2cccnc12 | 15 |

| Compound | cytotoxicity at 10 µM [%] |
| --- | --- |
| O=C(NCC1CCC2(CC1)OCCO2)c1cccc(-n2cccn2)c1 | 0.477 |
| O=C(COc1ccccc1C(F)(F)F)NCCNC(=O)c1ccccc1 | -9.53 |
| CC(C)N(CC1CCCN(CC(N)=O)C1)C(=O)OC(C)(C)C (stereo not drawn) | -5.66 |
| CS(=O)(=O)NC1CCc2[nH]c(=O)ccc2C1 (stereo not drawn) | 3.46 |
| O=C(c1ccnn1-c1ccc2ccccn12)N1CCCC1 | -102 |
| Cn1nc(C#N)c2c1CN(C(=O)c1nc[nH]n1)CCC2 | -100 |
| COc1cc(N2CCC3(C2)CN(c2cccnc2)C(=O)CN3C)ncn1 (stereo not drawn) | -107 |
| CC(C)n1cnc(-c2nc(C(=O)NC3CC3)c3ccccn23)c1 | -102 |
| CS(=O)(=O)NCc1noc2c1CN(C(=O)C1CC1)CC2 | -107 |
| COc1ccccc1CCc1nc(CC2CCN(C)CC2)no1 | 7.71 |
| COc1ccc(CN(C)C2CCN(S(C)(=O)=O)CC2)c2cccnc12 | 98.9 |
| N#CC1(c2ccccc2)CCN(C(=O)C2CCCN(C(N)=O)C2)CC1 (stereo not drawn) | -22.2 |
| CC[S+]([O-])CCc1nc(CC(C)C)nn1-c1ccc2c(c1)OCCO2 (stereo not drawn) | 4.24 |
| COCCc1ncc(CN2C[C@H](C3CC3)[C@@H](N)C2)cn1 | -42 |
| C=C(C)COc1cccc(CNC(CC(C)C)c2ncnn2C)c1 (stereo not drawn) | 1.16 |
| CCC(C)N(Cc1cnc(NC(C)C)nc1)Cc1ccsc1 (stereo not drawn) | 3.84 |
| C[C@@H]1CN(C(=O)c2cc(Cn3cnc4ccccc43)on2)C[C@H](C)O1 | 1.69 |
| Cc1cccc2[nH]c(C3CCN(C(=O)c4ccc[nH]4)CC3)nc12 | 6.01 |
| CCC[C@H]1CN(S(C)(=O)=O)C[C@@H]1NC(=O)Cc1ccc(F)cc1C | -7.13 |
| CC(=O)NCCC(=O)N(C/C=C/c1ccccc1)CCO | 4.1 |
| O=C(CCNCc1cc(O)c2cc(F)ccc2n1)N1CCCC1 | -49.3 |
| CCc1ncc2c(n1)CN(C(=O)CNC(=O)c1ccccc1)C2 | 2.41 |

| Compound | cytotoxicity at 10 µM [%] |
| --- | --- |
| CCOc1ccc(Cc2c(O)nc(SC)n(-c3ccccc3)c2=O)cc1 | 4.04 |
| CNC(=O)[C@@H]1C[C@H](n2cc(-c3ccc(Cl)cc3)nn2)CN1 | 5.89 |
| CC(O)c1cn(CC2CCN(C(=O)c3cscn3)CC2)nn1 (stereo not drawn) | 1.83 |
| COc1cc2c(cc1OC)CN(Cc1ncccc1C(=O)O)CC2 | 5.31 |
| COCCNc1cc(-c2ccccc2C(=O)O)c2cc[nH]c2n1 | 2.13 |
| CN(C)c1ncnc2c1CCN(S(=O)(=O)c1ccccc1C(F)(F)F)C2 | 21.3 |
| Cc1nc(-c2cccc(N3CCC(N4CCCC4)CC3)c2)cs1 | -17.2 |
| COc1ccc([C@@H]2CN(Cc3cccnc3N)C[C@H]2N(C)C)cc1 | 1.54 |
| CCn1ccnc1CN1CCC(Oc2ccccc2F)(C(=O)O)CC1 | 6.84 |
| COc1ccc(C(=O)n2nc(C)c(C)c2C)cc1 | 6.06 |
| NC(=O)COc1cccc(C(=O)Nc2cnc3n2CCCC3)c1 | 18.2 |
| O=C1O[C@@H]2CN(Cc3cccc(F)c3)C[C@@H]2N1CCCN1CCOCC1 | -9.9 |
| CCNC(=O)C1CCN(Cn2nc(-c3ccc(F)cc3)oc2=O)CC1 | -4.71 |
| Cc1nccn1-c1cc(CNC(=O)CC2CCCO2)ccn1 (stereo not drawn) | 0.491 |
| CCOc1ccc(C(=O)N2CCCC2c2cnn(C)c2)cn1 (stereo not drawn) | -3.71 |
| CC(=O)NCCNC(=O)c1cnc(C(C)(C)C)s1 | -2.17 |
| COCCN1CCC(CNC(=O)C2(c3cccc(Cl)c3)CC2)C1 (stereo not drawn) | -6.63 |
| CCc1cnc(CN(C(C)=O)C2CCN(CC(=O)N3CCCC3)C2)o1 (stereo not drawn) | -6.63 |
| Cc1ccccc1OCCN1CCN(Cc2cnn(CCO)c2)CC1 | -17.9 |
| CCC(=O)N1CCN(C(=O)NCCOc2ccc3c(c2)CCC3)CC1 | -7.57 |
| CCN(CC1CCOC1)C(=O)c1cccnc1N1CCOCC1 (stereo not drawn) | -10.8 |
| CC(NC(=O)NCCCn1ccnc1)c1ccc2c(c1)OCCCO2 (stereo not drawn) | -15.1 |

| Compound | cytotoxicity at 10 µM [%] |
| --- | --- |
| CC(NC(=O)NCCCN1CCCCCC1)c1nncn1C (stereo not drawn) | -7.1 |
| CS(=O)(=O)N1CCC(C(=O)NCCNc2ncccn2)CC1 | -8.11 |
| CCNc1cc2c(nn1)CCN(C(=O)c1ccc3cc[nH]c3c1)C2 | -6.95 |
| Cc1nn(C)c(N2CCOCC2)c1CNCc1nccs1 | -6.33 |
| O=C(N1CCC(Nc2cccnn2)CC1)C1(c2ccc(F)cc2)CC1 | -12.8 |
| CCn1c(C)cc(C(=O)N2CCCC(c3nc(C)no3)C2)c1C (stereo not drawn) | -3.39 |
| Cc1ccc(CN(CCCN2CCOCC2)Cc2cnn(C)c2)o1 | -1.06 |
| O=C(C1CCOCC1)N1CCO[C@H]2[C@H](Oc3ccccn3)CC[C@@H]21 | -99.6 |
| CN(C)CCN1CCOCC2(CCCN(C(=O)c3ccoc3)C2)C1 (stereo not drawn) | 4.87 |
| Fc1cnc(N2CCC3(CC2)CC(OCc2cccnc2)CO3)nc1 (stereo not drawn) | 2.25 |
| CCC1=N[C@@]2(CC[C@@H]3CN(CC4CC4)C[C@@H]32)C(=O)N1CC1CC1 | 5.39 |
| Cc1ccc(CN2CC[C@H]3[C@H]2CC(=O)N3c2cccnc2)o1 | 5.67 |
| Cc1cccc(CN2CC3(CCN(C(=O)N(C)C)CC3)OCC2=O)n1 | -3.88 |
| Fc1ccccc1CO[C@@H]1C[C@H]2CN(c3ncccn3)CCN2C1 | 1.09 |
| CC(=O)N1CCC2(CC1)CN(C(=O)[C@@H]1CSCN1)c1ccc(Cl)cc12 | -1.91 |
| CCc1ncnc2c1CCN(CC(=O)N(C)C)CC2 | -106 |
| Cc1cccc(CN2CCC3(CC2)CN(c2cccnc2)C(=O)CO3)n1 | -96.1 |
| O=C(NCc1cccs1)[C@@H]1CC[C@@H]2[C@@H](CCN2CC2CCC2)O1 | -10.2 |
| Cc1noc([C@@H]2C[C@H]3OCC[C@H]3N(S(=O)(=O)c3cccnc3)C2)n1 | -12.5 |
| O=C(Nc1ccccc1)[C@H]1C[C@H]2CN(S(=O)(=O)C3CC3)C[C@@H]1O2 | 4.44 |
